Experimental data from ChEMBL document CHEMBL1136954, “Toward the back-up of boceprevir (SCH 503034): discovery of new extended P4-capped ketoamide inhibitors of hepatitis C virus NS3 serine protease with improved potency and pharmacokinetic profiles” (J Med Chem, 2009).

What was measured:
[1] = Inhibition of HCV NS4A-tethered single chain NS3 serine protease by spectrophotometric assay; parameters: species or system Hepacivirus hominis
Outline: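 Continuous assay with NS4A-tethered single-chain NS3 serine protease; potency given as Ki*.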

[2] = Cytotoxicity against human hepatocytes assessed as effect on GAPDH RNA level […]; type: cell-based, Hepatocyte
Outline: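 Counter-screen for cellular toxicity measuring GAPDH; CC50 reported.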

[3] = system: Hepatitis C virus; assay: Antiviral activity against Hepatitis C virus genotype 1 infected in human hepatocytes by replicon assay; type: functional, Hepacivirus hominis; settings: genotype 1, Hepatocyte
Outline: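 HCV genotype 1 replicon cell assay; EC90 reported, within 3-fold at 95% confidence for a single assay and within 2-fold for multiple assays.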

SMILES | Ki [1] [nM] | CC50 [2] [nM] | EC90 [3] [nM]
CC1(NC(=O)N[C@H](C(=O)N2C[C@H]3[C@@H](C2C(=O)NC(CC2CCC2)C(=O)C(N)=O)C3(C)C)C(C)(C)C)CCCCC1 (some centres not stated) | 8 | > 5000 | 200
CC(C)[C@H](NC(=O)N[C@H](C(=O)N1C[C@H]2[C@@H]([C@H]1C(=O)NC(CC1CC1)C(=O)C(N)=O)C2(C)C)C(C)(C)C)C(=O)OCc1ccccc1 (mixture of isomers) | 13 | > 5000 | 35
CC(C)(C)[C@H](NC(=O)NC1(C(=O)OCc2ccccc2)CC1)C(=O)N1C[C@H]2[C@@H]([C@H]1C(=O)NC(CC1CC1)C(=O)C(N)=O)C2(C)C (mixture of isomers) | 170 | > 5000 | 1000
CC(C)[C@H](NC(=O)N[C@H](C(=O)N1C[C@H]2[C@@H]([C@H]1C(=O)NC(CC1CC1)C(=O)C(N)=O)C2(C)C)C(C)(C)C)C(=O)C(C)(C)C (mixture of isomers) | 12 | > 5000 | 200
CC(C)C(=O)[C@@H](NC(=O)N[C@H](C(=O)N1C[C@H]2[C@@H]([C@H]1C(=O)NC(CC1CC1)C(=O)C(N)=O)C2(C)C)C(C)(C)C)C(C)C (mixture of isomers) | 12 | > 5000 | 150
CC(C)(C)[C@H](NC(=O)N[C@H](C(=O)OCc1ccccc1)C1CCCCC1)C(=O)N1C[C@H]2[C@@H]([C@H]1C(=O)NC(CC1CC1)C(=O)C(N)=O)C2(C)C (mixture of isomers) | 10 | > 5000 | 20
CC(C)(C)[C@H](NC(=O)NC1(C(=O)NS(=O)(=O)c2ccccc2)CCCCC1)C(=O)N1C[C@H]2[C@@H]([C@H]1C(=O)NC(CC1CC1)C(=O)C(N)=O)C2(C)C (mixture of isomers) | 110 | > 5000 | 5000
CC(C)[C@H](NC(=O)N[C@H](C(=O)N1C[C@H]2[C@@H]([C@H]1C(=O)NC(CC1CC1)C(=O)C(N)=O)C2(C)C)C(C)(C)C)C(=O)C1CCC1 (mixture of isomers) | 20 | > 5000 | 350
CC(C)[C@H](NC(=O)N[C@H](C(=O)N1C[C@H]2[C@@H]([C@H]1C(=O)NC(CC1CC1)C(=O)C(N)=O)C2(C)C)C(C)(C)C)c1nnn[nH]1 (mixture of isomers) | 10 | > 5000 | 1000
CC(C)(C)[C@H](NC(=O)N[C@H](C(=O)OCc1ccccc1)C1CCCC1)C(=O)N1C[C@H]2[C@@H]([C@H]1C(=O)NC(CC1CC1)C(=O)C(N)=O)C2(C)C (mixture of isomers) | 9 | > 5000 | 25
CC(C)[C@](C)(NC(=O)N[C@H](C(=O)N1C[C@H]2[C@@H]([C@H]1C(=O)NC(CC1CC1)C(=O)C(N)=O)C2(C)C)C(C)(C)C)C(=O)OCc1ccccc1 (mixture of isomers) | 44 | > 5000 | 500
CC(C)[C@@H](Cc1ccccc1)NC(=O)N[C@H](C(=O)N1C[C@H]2[C@@H]([C@H]1C(=O)NC(CC1CC1)C(=O)C(N)=O)C2(C)C)C(C)(C)C (mixture of isomers) | 59 | > 5000 | –
CO/N=C(\c1ccccc1)[C@@H](NC(=O)N[C@H](C(=O)N1C[C@H]2[C@@H]([C@H]1C(=O)NC(CC1CC1)C(=O)C(N)=O)C2(C)C)C(C)(C)C)C(C)C (mixture of isomers) | 50 | > 5000 | –
COC(=O)C1(NC(=O)N[C@H](C(=O)N2C[C@H]3[C@@H]([C@H]2C(=O)NC(CC2CC2)C(=O)C(N)=O)C3(C)C)C(C)(C)C)CCCCC1 (mixture of isomers) | 30 | > 5000 | 200
CC(C)(C)[C@H](NC(=O)NC1(C(=O)O)CCCCC1)C(=O)N1C[C@H]2[C@@H]([C@H]1C(=O)NC(CC1CC1)C(=O)C(N)=O)C2(C)C (mixture of isomers) | 9 | > 5000 | 5000
CC(C)[C@H](NC(=O)N[C@H](C(=O)N1C[C@H]2[C@@H]([C@H]1C(=O)NC(CC1CC1)C(=O)C(N)=O)C2(C)C)C(C)(C)C)C(=O)C1CCCCC1 (mixture of isomers) | 13 | > 5000 | 200
CC(C)[C@H](NC(=O)N[C@H](C(=O)N1C[C@H]2[C@@H]([C@H]1C(=O)NC(CC1CC1)C(=O)C(N)=O)C2(C)C)C(C)(C)C)C(=O)NS(=O)(=O)c1ccccc1 (mixture of isomers) | 6 | > 5000 | 5000
CC(C)(C)[C@H](NC(=O)NC1(C(=O)OCC2CC2)CCCCC1)C(=O)N1C[C@H]2[C@@H]([C@H]1C(=O)NC(CC1CC1)C(=O)C(N)=O)C2(C)C (mixture of isomers) | 39 | > 5000 | 60

SMILES | Ki [1] [nM] | CC50 [2] [nM] | EC90 [3] [nM]
CC(C)(C)[C@H](NC(=O)NC1(C(=O)OCc2ccco2)CCCCC1)C(=O)N1C[C@H]2[C@@H]([C@H]1C(=O)NC(CC1CC1)C(=O)C(N)=O)C2(C)C (mixture of isomers) | 28 | > 5000 | 30
C[C@@H](OC(=O)C1(NC(=O)N[C@H](C(=O)N2C[C@H]3[C@@H]([C@H]2C(=O)NC(CC2CC2)C(=O)C(N)=O)C3(C)C)C(C)(C)C)CCCCC1)c1ccccc1 (mixture of isomers) | 80 | > 5000 | 600
CC(C)(C)[C@H](NC(=O)N[C@H](C(=O)N1C[C@H]2[C@@H]([C@H]1C(=O)NC(CC1CC1)C(=O)C(N)=O)C2(C)C)C(C)(C)C)C(=O)OCc1ccccc1 (mixture of isomers) | 67 | > 5000 | 50
CC(C)(C)[C@H](NC(=O)NC1(C(=O)OCc2ccccc2)CCCC1)C(=O)N1C[C@H]2[C@@H]([C@H]1C(=O)NC(CC1CC1)C(=O)C(N)=O)C2(C)C (mixture of isomers) | 58 | > 5000 | 30
CC(C)[C@H](NC(=O)N[C@H](C(=O)N1C[C@H]2[C@@H]([C@H]1C(=O)NC(CC1CC1)C(=O)C(N)=O)C2(C)C)C(C)(C)C)[C@H](O)c1ccccc1 (mixture of isomers) | 77 | > 5000 | –
CC(C)(C)[C@H](NC(=O)NC1(C(=O)OCc2ccoc2)CCCCC1)C(=O)N1C[C@H]2[C@@H]([C@H]1C(=O)NC(CC1CC1)C(=O)C(N)=O)C2(C)C (mixture of isomers) | 39 | > 5000 | 20
CC(C)(C)[C@H](NC(=O)NC1(C(=O)c2ccccc2)CCCCC1)C(=O)N1C[C@H]2[C@@H]([C@H]1C(=O)NC(CC1CC1)C(=O)C(N)=O)C2(C)C (mixture of isomers) | 100 | > 5000 | 2000
CC(C)(NC(=O)N[C@H](C(=O)N1C[C@H]2[C@@H]([C@H]1C(=O)NC(CC1CC1)C(=O)C(N)=O)C2(C)C)C(C)(C)C)C(=O)OCc1ccccc1 (mixture of isomers) | 210 | > 5000 | 1480
C=C(c1ccccc1)[C@@H](NC(=O)N[C@H](C(=O)N1C[C@H]2[C@@H]([C@H]1C(=O)NC(CC1CC1)C(=O)C(N)=O)C2(C)C)C(C)(C)C)C(C)C (mixture of isomers) | 50 | > 5000 | –
CC(C)[C@H](NC(=O)N[C@H](C(=O)N1C[C@H]2[C@@H]([C@H]1C(=O)NC(CC1CC1)C(=O)C(N)=O)C2(C)C)C(C)(C)C)C(=O)O[C@H](C)c1ccccc1 (mixture of isomers) | 80 | > 5000 | 600
CC(C)(C)[C@H](NC(=O)NC1(C(=O)NCc2ccccc2)CCCCC1)C(=O)N1C[C@H]2[C@@H]([C@H]1C(=O)NC(CC1CC1)C(=O)C(N)=O)C2(C)C (mixture of isomers) | 44 | > 5000 | 5000
CC(C)(C)[C@H](NC(=O)NC1(COC(=O)c2ccccc2)CCCCC1)C(=O)N1C[C@H]2[C@@H]([C@H]1C(=O)NC(CC1CC1)C(=O)C(N)=O)C2(C)C (mixture of isomers) | 120 | > 5000 | 1000
C=CCNC(=O)C(=O)C(CCCC)NC(=O)[C@@H]1[C@@H]2[C@H](CN1C(=O)[C@@H](NC(=O)N[C@H](C(=O)C1CC1)C1CCCCC1)C(C)(C)C)C2(C)C (mixture of isomers) | 38 | > 5000 | 900
CC(C)(C)[C@H](NC(=O)N[C@H](C(=O)OCc1ccccc1)C1CC1)C(=O)N1C[C@H]2[C@@H]([C@H]1C(=O)NC(CC1CC1)C(=O)C(N)=O)C2(C)C (mixture of isomers) | 10 | > 5000 | 20
C=CCNC(=O)C(=O)C(CC1CC1)NC(=O)[C@@H]1[C@@H]2[C@H](CN1C(=O)[C@@H](NC(=O)N[C@H](C(=O)C1CC1)C1CCCCC1)C(C)(C)C)C2(C)C (mixture of isomers) | 27 | > 5000 | 450
CC(C)[C@@](C)(NC(=O)N[C@H](C(=O)N1C[C@H]2[C@@H]([C@H]1C(=O)NC(CC1CC1)C(=O)C(N)=O)C2(C)C)C(C)(C)C)C(=O)OCc1ccccc1 (mixture of isomers) | 290 | > 5000 | –
CO[C@H](c1ccccc1)[C@@H](NC(=O)N[C@H](C(=O)N1C[C@H]2[C@@H]([C@H]1C(=O)NC(CC1CC1)C(=O)C(N)=O)C2(C)C)C(C)(C)C)C(C)C (mixture of isomers) | 60 | > 5000 | –
CC(=O)[C@@H](NC(=O)N[C@H](C(=O)N1C[C@H]2[C@@H]([C@H]1C(=O)NC(CC1CC1)C(=O)C(N)=O)C2(C)C)C(C)(C)C)C(C)C (mixture of isomers) | 14 | > 5000 | 400
